Assay results as given in ChEMBL document CHEMBL1124955, “2-substituted-1-naphthols as potent 5-lipoxygenase inhibitors with topical antiinflammatory activity” (J Med Chem, 1990).

Tests used:
Mus musculus = experiment: Percentage inhibition of the mouse arachidonic acid induced ear edema assay (AA) at a dose of 100 ug/ear; assay type: functional
Outline: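 Groups of 10 male CF1 mice (18–20 g). Compound in acetone is applied topically to both ears just before 1 mg arachidonic acid in acetone is applied to one ear; the other ear serves as control. Mice are killed 60 min later and 6-mm ear punches weighed; swelling is the weight difference. %Inhibition = [(C−T)/C]×100, with Student's t test.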

Cyclooxygenase = target: T1, Cyclooxygenase (Bos taurus, UniProt O62664+O62698); experiment: In vitro inhibition of Prostaglandin G/H synthase in BSV cell line.; assay type: cell-based
T1 sequence (O62664 whole entry): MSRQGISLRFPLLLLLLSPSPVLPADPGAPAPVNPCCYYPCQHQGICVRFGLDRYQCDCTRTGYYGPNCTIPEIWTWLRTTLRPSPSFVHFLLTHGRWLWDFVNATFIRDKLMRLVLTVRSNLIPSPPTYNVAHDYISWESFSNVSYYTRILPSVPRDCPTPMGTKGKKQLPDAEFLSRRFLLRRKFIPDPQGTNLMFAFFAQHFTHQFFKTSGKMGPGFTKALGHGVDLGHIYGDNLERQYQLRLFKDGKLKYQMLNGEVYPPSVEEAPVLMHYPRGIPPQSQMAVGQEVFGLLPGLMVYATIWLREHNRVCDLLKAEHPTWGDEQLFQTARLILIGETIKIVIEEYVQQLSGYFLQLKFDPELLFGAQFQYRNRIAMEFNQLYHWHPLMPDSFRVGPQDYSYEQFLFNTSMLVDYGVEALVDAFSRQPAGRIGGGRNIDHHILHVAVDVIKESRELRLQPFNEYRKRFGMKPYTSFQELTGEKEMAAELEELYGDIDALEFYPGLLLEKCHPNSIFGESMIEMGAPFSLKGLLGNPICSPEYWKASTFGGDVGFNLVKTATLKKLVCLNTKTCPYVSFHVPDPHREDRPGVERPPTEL
T1 sequence (O62698 whole entry): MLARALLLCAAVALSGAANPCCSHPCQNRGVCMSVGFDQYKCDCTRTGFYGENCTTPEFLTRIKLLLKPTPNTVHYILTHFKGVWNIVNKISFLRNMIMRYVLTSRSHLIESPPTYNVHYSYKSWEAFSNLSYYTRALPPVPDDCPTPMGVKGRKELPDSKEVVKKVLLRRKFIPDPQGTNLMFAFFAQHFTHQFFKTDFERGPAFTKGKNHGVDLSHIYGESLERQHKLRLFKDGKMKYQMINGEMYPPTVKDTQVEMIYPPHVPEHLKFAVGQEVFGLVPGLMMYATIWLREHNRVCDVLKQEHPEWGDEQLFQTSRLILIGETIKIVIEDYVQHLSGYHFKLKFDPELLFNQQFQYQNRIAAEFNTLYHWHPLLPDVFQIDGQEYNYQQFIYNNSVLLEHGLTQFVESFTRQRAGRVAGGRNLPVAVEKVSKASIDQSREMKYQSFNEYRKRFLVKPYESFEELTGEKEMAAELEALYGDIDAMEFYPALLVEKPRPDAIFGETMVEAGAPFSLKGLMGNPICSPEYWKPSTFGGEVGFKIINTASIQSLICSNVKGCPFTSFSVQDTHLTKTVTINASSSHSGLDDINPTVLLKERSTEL

[1] = target: T2, Polyunsaturated fatty acid 5-lipoxygenase (Rattus norvegicus, UniProt P12527); experiment: Ability to inhibit 5-lipoxygenase by using a crude preparation of the cytosolic enzyme from the rat basophilic leukemia (RBL-1) cell line; assay type: cell-based
T2 sequence (P12527 whole entry): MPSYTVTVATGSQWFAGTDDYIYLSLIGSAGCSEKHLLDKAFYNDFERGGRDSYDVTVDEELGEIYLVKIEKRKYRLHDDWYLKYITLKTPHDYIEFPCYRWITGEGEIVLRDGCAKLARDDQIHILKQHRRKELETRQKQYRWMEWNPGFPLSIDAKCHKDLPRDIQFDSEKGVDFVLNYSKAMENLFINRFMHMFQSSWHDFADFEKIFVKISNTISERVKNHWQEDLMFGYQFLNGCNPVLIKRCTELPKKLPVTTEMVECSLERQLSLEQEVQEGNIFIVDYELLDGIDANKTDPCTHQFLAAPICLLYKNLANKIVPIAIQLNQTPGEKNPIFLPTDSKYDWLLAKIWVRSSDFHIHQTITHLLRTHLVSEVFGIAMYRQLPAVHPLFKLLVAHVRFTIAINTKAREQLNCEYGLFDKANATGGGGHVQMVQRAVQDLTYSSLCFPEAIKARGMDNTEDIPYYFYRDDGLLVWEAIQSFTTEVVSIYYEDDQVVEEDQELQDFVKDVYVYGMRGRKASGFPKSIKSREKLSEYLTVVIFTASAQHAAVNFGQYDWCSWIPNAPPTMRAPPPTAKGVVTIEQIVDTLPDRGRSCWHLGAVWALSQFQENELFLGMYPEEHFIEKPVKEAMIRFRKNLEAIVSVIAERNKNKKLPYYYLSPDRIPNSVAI
Outline: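 Crude cytosolic enzyme (supernatant) from RBL-1 cells, amount giving net 3300–3800 dpm 5-HETE (9–20 μg cell protein/assay). Enzyme is preincubated 5 min at 37 °C, pH 7.0, with compound (in 5% DMSO/Tris pH 8.5) in phosphate buffer with EDTA, gelatin, glutathione, CaCl2 and 0.012 mM indomethacin. Reaction is started with 0.042 mM final [14C]arachidonic acid and stopped by freezing after 2 min.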

| IC50 (Cyclooxygenase) [nM] | IC50 [1] [nM] | Compound | Inhibition (Mus musculus) [%] |
| --- | --- | --- | --- |
| 5900 | 820 | Oc1ccc(Cc2ccccc2)c2ccccc12 | 42 |
| – | 1700 | COc1cc2ccc(Cc3ccccc3)c(O)c2cc1OC | 33 |
| – | 570 | CCOc1ccccc1Cc1ccc2ccccc2c1O | 51 |
| – | 20 | Cc1cc(Cc2ccccc2)c(O)c2ccccc12 | 62 |
| – | 51 | COc1ccc(Cc2ccc3ccccc3c2O)cc1OC | 60 |
| 35000 | 7200 | Oc1cc2ccccc2cc1Cc1ccccc1 | 33 |
| – | 140 | Oc1c(CCc2ccccc2)ccc2ccccc12 | 69 |
| – | 24 | Cc1ccc(Cc2ccc3ccccc3c2O)cc1 | 79 |
| – | 270 | Oc1c(Cc2cccc(C(F)(F)F)c2)ccc2ccccc12 | 67 |
| – | 390 | Oc1c(Cc2ccccn2)ccc2ccccc12 | 56 |
| – | 240 | CS(=O)(=O)c1ccc(Cc2ccc3ccccc3c2O)cc1 | 0 |
| – | 120 | Cc1ccc(C)c2c(O)c(Cc3ccccc3)ccc12 | 52 |
| – | 140 | CN(C)c1ccc(Cc2ccc3ccccc3c2O)cc1 | 67 |
| 37000 | 180 | CC(C)(C)c1ccc2ccccc2c1O | 67 |
| – | 140 | Cn1cccc1Cc1ccc2ccccc2c1O | 72 |
| – | 56 | Oc1c(Cc2ccccc2)cc(-c2ccccc2)c2ccccc12 | 26 |
| – | 68 | Oc1c(Cc2ccc(Br)cc2)ccc2ccccc12 | 50 |
| – | 52 | Oc1c(Cc2cccc(Cl)c2)ccc2ccccc12 | 67 |
| 13000 | 160 | Oc1c(/C=C\c2ccccc2)ccc2ccccc12 | 65 |
| – | 88 | Oc1c(Cc2cccc(Br)c2)ccc2ccccc12 | 55 |
| 11000 | 45 | CCOC(=O)/C=C/c1ccc2ccccc2c1O | 0 |

| IC50 (Cyclooxygenase) [nM] | IC50 [1] [nM] | Compound | Inhibition (Mus musculus) [%] |
| --- | --- | --- | --- |
| – | 62 | CCOc1ccc(Cc2ccc3ccccc3c2O)cc1 | 68 |
| – | 54 | O=C(c1ccccc1)c1cc(Cc2ccccc2)c(O)c2ccccc12 | 41 |
| – | 75 | COc1ccc(Cc2ccc3ccccc3c2O)cc1 | 85 |
| – | 48000 | O=[N+]([O-])c1cc(Cc2ccccc2)c(O)c2ccccc12 | 28 |
| 13000 | 58 | CCOC(=O)CCc1ccc2ccccc2c1O | 69 |
| – | 130 | Oc1c(Cc2ccc(F)cc2)ccc2ccccc12 | 76 |
| – | 60 | Oc1c(Cc2cccs2)ccc2ccccc12 | 84 |
| – | 140 | Oc1c(Cc2ccncc2)ccc2ccccc12 | 62 |
| – | 31 | COc1cc(Cc2ccccc2)c(O)c2ccccc12 | 69 |
| – | 37 | Oc1c(Cc2ccco2)ccc2ccccc12 | 84 |
| 14000 | – | CC(Cc1ccc(O)c(O)c1)C(C)Cc1ccc(O)c(O)c1 (centres undefined) [NORDIHYDROGUAIARETIC ACID] | 25 |
| 3000 | 130 | Cc1ccc2ccccc2c1O | 73 |
| 52000 | 8800 | Oc1c(Cc2ccccc2)cccc1Cc1ccccc1 | 21 |
| 8700 | 70 | CC(c1ccccc1)c1ccc2ccccc2c1O (centres undefined) | 45 |
| – | 72 | Oc1c(Cc2ccc(OCc3ccccc3)cc2)ccc2ccccc12 | 12 |
| – | 100 | COc1cccc2c(O)c(Cc3ccccc3)ccc12 | 69 |
| – | 1900 | COc1ccc2c(O)c(Cc3ccccc3)ccc2c1 | 76 |
| – | 9400 | NS(=O)(=O)c1cc(Cc2ccccc2)c(O)c2ccccc12 | 3 |
| 2700 | 690 | Oc1cc(Cc2ccccc2)cc2ccccc12 | 28 |
| – | 110 | COc1cccc(Cc2ccc3ccccc3c2O)c1 | 72 |
| – | 510 | CC(=O)c1cc(Cc2ccccc2)c(O)c2ccccc12 | 16 |

| IC50 (Cyclooxygenase) [nM] | IC50 [1] [nM] | Compound | Inhibition (Mus musculus) [%] |
| --- | --- | --- | --- |
| – | 3500 | COc1ccc2ccc(Cc3ccccc3)c(O)c2c1 | 52 |
| – | 40 | Oc1c(Cc2ccc3c(c2)OCO3)ccc2ccccc12 | 78 |
| – | 62 | Cc1cc(C)c2ccc(Cc3ccccc3)c(O)c2c1 | 44 |
| – | 48 | CSc1ccc(Cc2ccc3ccccc3c2O)cc1 | 76 |
| – | 120 | Cc1ccccc1Cc1ccc2ccccc2c1O | 66 |
| – | 48 | O=[N+]([O-])c1ccc(Cc2ccc3ccccc3c2O)cc1 | 58 |
| – | 230 | Oc1c(Cc2cccnc2)ccc2ccccc12 | 46 |
| – | 40000 | OC(c1ccccc1)c1ccc2ccccc2c1 (centres undefined) | 16 |
| – | 5800 | O=C(O)c1cc(Cc2ccccc2)c(O)c2ccccc12 | 3 |
| – | 83 | Oc1c(Cc2cccc(Oc3ccccc3)c2)ccc2ccccc12 | 60 |
| – | 180 | Oc1c(Cc2ccc(Cl)c(Cl)c2)ccc2ccccc12 | 58 |
| 18000 | 9100 | Cl.Nc1c(Cc2ccccc2)ccc2ccccc12 | 35 |
| 720000 | 4200 | O=C(O)CCCCc1ccc2ccccc2c1O | 9 |
| – | 160 | CCOC(=O)c1cc(Cc2ccccc2)c(O)c2ccccc12 | 16 |
| 240000 | – | CC(=O)Oc1c(Cc2ccccc2)ccc2ccccc12 | 63 |
| 2000 | 3600 | Oc1cccc2ccccc12 [1-NAPHTHOL] | 59 |
| – | 39 | Oc1c(Cc2ccc(Cl)cc2)ccc2ccccc12 | 66 |
| – | 40000 | CS(=O)(=O)c1cc(Cc2ccccc2)c(O)c2ccccc12 | 15 |
| – | 77 | Oc1c(Cc2ccccc2)cc(Br)c2ccccc12 | 33 |
| – | 3500 | Cn1ccnc1Cc1ccc2ccccc2c1O | 9 |
| – | 58 | Oc1c(Cc2ccc3ccccc3c2)ccc2ccccc12 | 52 |
